Experimental data reported in publication PMC8842081 (The Journal of Biological Chemistry, 2022).
Entries after “also recorded” stand apart in the source; their conditions may differ. Where no end group is shown, it is not given here.

What was measured:
[1] = target: RSPO2^TSP1–BMPR1A^ECD interaction (Homo sapiens, UniProt P36894); assay: In vitro competitive binding assay; conditions: for reduction of RSPO2^TSP1–BMPR1A^ECD interaction: 100 μM monomeric peptide, 3 h, AP activity, n = 2 to 3 experimental replicates
How it was run: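 Plates were coated overnight at 4 °C with 1 to 2 μg anti-HA and blocked 1 h in 5% BSA/TBST. HA-RSPO2 TSP1 conditioned medium was captured overnight. AP-BMPR1A ECD was then added for 3 h with 100 μM monomeric peptide (Cys→Ser; in DPBS pH 7.4) or a peptide concentration series. After TBST washes, bound AP was read with chemiluminescent substrate, and IC50 was fitted.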

[2] = system: pSmad1 in H1581 cells; assay: Western blot of pSmad1 in H1581 cells; assay type: cell-based, human; conditions: H1581 (elevated RSPO2), 0.5 μM dendrimer, 3 days
[3] = system: LGR4; assay: Cell surface–binding assay, RSPO2-AP on LGR4-transfected HEK293T cells; assay type: cell-based, human; conditions: 20 μM dendrimer, 3 h
How it was run: (§1)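 HEK293T cells were transfected with BMPR1A-HA or LGR4. They were incubated with RSPO2-AP or RSPO3-AP conditioned medium from transiently transfected HEK293T cells, plus 20 μM dendrimer or 50 μM monomeric peptide, for 3 h or 16 h. Surface-bound AP was developed with BM-Purple chromogenic substrate, then imaged and quantified.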

[4] = system: Xenopus tropicalis embryos; assay: Xenopus embryo blastocoel microinjection, phenotype; assay type: in vivo; conditions: 20 nl of 50 μM dendrimer into blastocoel at stage 9
How it was run: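 X. tropicalis embryos from in vitro fertilization received 20 nl of 50 μM dendrimer in PBS into the blastocoel at stage 9, with bmp4 mRNA at the 4-cell stage as comparator. Embryos were cultured to tailbud stage 28 and scored blind for head size and ventral structures across two independent experiments.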

[5] = system: RSPO2–BMPR1A interaction; assay: Cell surface–binding assay, RSPO2-AP on BMPR1A-transfected HEK293T cells; assay type: cell-based, human; conditions: for RSPO2 binding to BMPR1A transfected cells / RSPO2–BMPR1A binding after long-term dendrimer treatment: 20 μM dendrimer; for RSPO2 binding to BMPR1A transfected cells: n = 3; for RSPO2–BMPR1A binding after long-term dendrimer treatment: 16 h
How it was run: as §1

[6] = system: THP-1 cells; assay: Flow cytometry of CD11B^+ THP-1 cells; assay type: cell-based, human; conditions: THP-1, 3 days, 0.5/1.0/1.5 μM nonmodified, 2.0/3.0 μM N-PEG, 3.0/4.0 μM C-PEG dendrimer
[7] = system: BMP target gene expression (sizzled); assay: Whole-mount in situ hybridization of sizzled in Xenopus gastrulae; assay type: in vivo, Xenopus tropicalis; conditions: 20 nl of 50 μM dendrimer at stage 9, gastrulae stage 11
How it was run: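 X. tropicalis embryos were injected at stage 9 into the blastocoel with 20 nl of 50 μM dendrimer in PBS; bmp4 mRNA injected radially at the 4-cell stage served as control. Embryos were fixed at gastrula stage 11 and processed by whole-mount in situ hybridization with a digoxigenin-labeled antisense sizzled probe. The sizzled-expressing area was quantified, pooled from two independent experiments.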

[8] = system: pSmad1 in THP-1 AML cells; assay: Western blot of pSmad1 in THP-1 cells; assay type: cell-based, human; conditions: 3 days
How it was run: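 THP-1 cells were exposed for 3 days to 0.5 μM unmodified or N-PEG dendrimer, or 2.0 μM C-PEG dendrimer. Lysis was in Triton or RIPA buffer with protease inhibitors, followed by boiling in Laemmli/β-mercaptoethanol at 95 °C for 5 min. SDS-PAGE immunoblots were probed for phospho-Smad1 against total Smad1 and developed by ECL.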

[9] = system: RSPO3 binding to BMPR1A; assay: Cell surface–binding assay, RSPO3-AP on BMPR1A-transfected HEK293T cells; assay type: cell-based, human; conditions: 20 μM non-PEGylated dendrimer, 3 h; n = 3
How it was run: as §1

[10] = system: BMPR1A-HA membrane staining in H1581 cells; assay: Immunofluorescence of BMPR1A-HA membrane localization in H1581 cells; assay type: cell-based, human; conditions: H1581 transfected with BMPR1A-HA, 0.5 μM dendrimer, 3 days
[11] = system: BMP signaling (Vent2 reporter); assay: BMP-responsive Vent2 reporter assay in Xenopus embryos; assay type: in vivo, Xenopus tropicalis; conditions: 20 nl of 50 μM dendrimer at stage 9, firefly normalized to Renilla
How it was run: (§2)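 X. tropicalis embryos were co-injected at the 2-cell stage with 200 pg Vent-Luc (BMP) or Topflash (WNT) plus 100 pg Renilla-TK plasmid. At stage 9, 20 nl of 50 μM dendrimer in PBS went into the blastocoel; controls were bmp4 mRNA or lrp6 morpholino. Three pools of four embryos each were lysed at stage 14 to 15 for dual luciferase, firefly normalized to Renilla. Unpaired t test or one-way ANOVA.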

[12] = system: WNT signaling (TopFlash reporter); assay: WNT-responsive TopFlash reporter assay in Xenopus embryos; assay type: in vivo, Xenopus tropicalis; conditions: 20 nl of 50 μM dendrimer at stage 9, firefly normalized to Renilla
How it was run: as §2

[13] = system: P38 MAPK and P44/42 MAPK phosphorylation in HEPG2 cells; assay: Western blot of pP38 and pP44/42 MAP kinases in HEPG2 cells; assay type: cell-based, human; conditions: HEPG2, BMP4 + RSPO2, 0.5 μM dendrimer, 1 h, starved overnight
[14] = system: BMP4 signaling (pSmad1) in HEPG2 cells; assay: Western blot of pSmad1 in HEPG2 cells; assay type: cell-based, human
[15] = system: WNT-mediated activation of β-catenin in H1581 cells; assay: Western blot of activated β-catenin in H1581 cells treated with WNT3A; assay type: cell-based, human; conditions: 0.5 μM dendrimer
[16] = 0.5 μM nonmodified or N-PEG dendrimer

Chain of RSPO2^TSP1–BMPR1A^ECD interaction (P36894 24-152 limits assumed): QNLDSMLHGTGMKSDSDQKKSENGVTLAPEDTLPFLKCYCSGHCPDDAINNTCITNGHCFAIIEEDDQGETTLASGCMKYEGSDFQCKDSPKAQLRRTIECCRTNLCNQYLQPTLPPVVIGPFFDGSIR

RNNRTSGFKW [RW]
reduction of RSPO2^TSP1–BMPR1A^ECD interaction [1]: strongest inhibition; also recorded: greater than 50%
phosphorylation of Smad1 [2]: increased phosphorylation of Smad1
RSPO2 binding to LGR4 transfected cells [3]: without affecting LGR4 binding
embryotoxicity ([4]; listed as RW^d): no Xenopus embryotoxicity
RSPO2 binding to BMPR1A transfected cells ([5]; 3 h): abolished RSPO2 binding
RSPO2–BMPR1A binding after long-term dendrimer treatment [5]: completely disrupt RSPO2–BMPR1A binding
induction of the number of CD11B^+ cells [6]: ~10 fold
sizzled expression [7]: expanded BMP target gene expression (sizzled) toward the dorsal side
pSmad1 induction in THP-1 cells [8, 16]: induced pSmad1
RSPO3 binding to BMPR1A transfected cells [9]: unable to abolish RSPO3 binding
increase in the number of cells showing BMPR1A-HA membrane staining [10]: approximately threefold
endogenous BMP signaling (Vent2 reporter) [11]: enhanced endogenous BMP signaling
WNT signaling (TopFlash reporter) [12]: no effect on WNT signaling
rescue of RSPO2-mediated decrease of pP38 and pP44/42 levels [13]: rescued the RSPO2-mediated decrease of pP38 and pP44/42 levels
pSmad1 level without simultaneous treatment of RSPO2 ([14]; HEPG2, 0.5 μM dendrimer, 3 days): no effect on pSmad1 level
rescue of RSPO2-mediated decrease of pSmad1 levels ([14]; HEPG2, BMP4 + RSPO2, 0.5 μM dendrimer, 1 h, starved 3 h): rescued the RSPO2-mediated
rescue of RSPO3-mediated decrease of pSmad1 levels ([14]; HEPG2, BMP4 + RSPO3, 0.5 μM dendrimer, 1 h, starved 3 h): not the RSPO3-mediated decrease of pSmad1 levels
WNT-mediated activation of β-catenin [15]: no effect

SRRSKMTMRHSPG [SG]
reduction of RSPO2^TSP1–BMPR1A^ECD interaction [1]: greater than 50%

(PEG-RNNRTSGFKW)8-Lys4-Lys2-Lys-β-Ala [N-PEG RW^d]
RSPO2 binding to BMPR1A transfected cells ([5]; 3 h): abolished RSPO2 binding
RSPO2–BMPR1A binding after long-term dendrimer treatment [5]: completely disrupt RSPO2–BMPR1A binding

(PEG-KMTMR)8-Lys4-Lys2-Lys-β-Ala [N-PEG KR^d]
RSPO2 binding to BMPR1A transfected cells ([5]; 3 h): no effect

(RNNRTSGFKW-PEG)8-Lys4-Lys2-Lys-β-Ala [C-PEG RW^d]
pSmad1 induction in THP-1 cells ([8]; 2.0 μM C-PEG dendrimer): Elevated pSmad1 levels

KMTMR [KR]
effect on RSPO2–BMPR1A interaction in vitro (Fig. S2A) ([1]; peptide treatment, concentration not given): did not affect RSPO2–BMPR1A interaction
embryotoxicity [4]: no embryotoxicity
RSPO2 binding to BMPR1A transfected cells ([5]; 3 h): no effect
pSmad1 induction in THP-1 cells [8, 16]: but not KR^d treatment
increase in the number of cells showing BMPR1A-HA membrane staining [10]: but not KR^d treatment

DTILSPTIAE [DE]
reduction of RSPO2^TSP1–BMPR1A^ECD interaction [1]: greater than 50%

PEG-RW: RW peptide mini-PEGylated at both N and C termini ({mini‑PEG}-RNNRTSGFKW-{mini‑PEG})
inhibition of RSPO2-AP binding to BMPR1A-transfected cells, short-term ([5]; 50 μM PEGylated monomeric peptide, 3 h): inhibited RSPO2–BMPR1A interaction
